# Results reported in ChEMBL document CHEMBL1121813, “Dihydrochalcone sweeteners. A study of the atypical temporal phenomena” (1981).
# What was measured:
# Assay type in all cases: functional
# Homo sapiens [1] = species on record: Homo sapiens; assay: Intensity calculated on a weight basis relative to an 85500 ppm sucrose solution at a concentration of 244 ppm (mean value)
# Procedure, shortened: (§1)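 Trained human panel tasted aqueous solutions of purity-checked (≥95 weight percent) compounds cleared for mutagenicity and mouse oral toxicity. Weight-basis intensity I_w = perceived intensity × (85500 ppm sucrose / compound concentration in ppm). The mean is reported with 2S_m limits; data deviating excessively at 95% confidence were rejected by the t-value method.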
# Homo sapiens [2] = species on record: Homo sapiens; assay: Sour character at a concentration of 244 ppm (mean value)
# Homo sapiens [3] = species on record: Homo sapiens; assay: Salty character at a concentration of 244 ppm (mean value)
# Homo sapiens [4] = species on record: Homo sapiens; assay: Bitter character at a concentration of 244 ppm (mean value)
# Procedure, shortened: (§2)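 Trained human panel tasted aqueous solutions. Each judge reported whether there was an aftertaste and its character (sweet, bitter or bitter-sweet). The value is the percentage of judgments reporting a bitter aftertaste.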
# Homo sapiens [5] = species on record: Homo sapiens; assay: Experimentally determined perceived intensity of compound at a concentration of 244 ppm (mean value)
# Procedure, shortened: (§3)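 Trained human sensory panel of judges tasted aqueous solutions of the compound. Samples had to be ≥95 weight % pure (HPLC, proton titration, Karl Fischer), non-mutagenic in five Salmonella typhimurium strains with and without microsomal activation, and non-toxic in a single-oral-dose mouse test. Perceived intensity (Ip) was read from time–intensity curves at 4- or 6-s intervals and averaged. Outliers at the 95% level were rejected by t-value. Values reported as mean (2Sm).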
# Homo sapiens [6] = species on record: Homo sapiens; assay: Sweet / Bitter character at a concentration of 244 ppm (mean value)
# Homo sapiens [7] = species on record: Homo sapiens; assay: Number of taste judgments per compound
# Homo sapiens [8] = species on record: Homo sapiens; assay: Sweet character at a concentration of 244 ppm (mean value)
# Homo sapiens [9] = species on record: Homo sapiens; assay: Intensity calculated on a molar basis relative to a 0.25 M sucrose solution at a concentration of 244 ppm (mean value)
# Procedure, shortened: (§4)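 Trained human judges tasted aqueous solutions of the test compound; compounds were first required to be ≥95 weight percent pure and free of mutagenicity (five Salmonella typhimurium strains, ± microsomal activation) and of single oral dose mouse toxicity. Molar intensity I_m = perceived intensity × (0.25 M sucrose / compound molar concentration). The mean is reported with 2S_m limits; outliers were rejected at 95% confidence by t-value.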
# Homo sapiens [10] = species on record: Homo sapiens; assay: Other taste character at a concentration of 244 ppm (mean value)
# Procedure, shortened: (§5)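 Trained human sensory panel (Swartz method) tasted dilute aqueous solutions of the compounds, which had to be ≥95 weight percent pure and free of mutagenicity and toxicity. Taste character is reported as the mean value with 2S_m limits. Data deviating excessively at the 95% confidence level were rejected by the t-value method.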
# Homo sapiens [11] = species on record: Homo sapiens; assay: Percentage of judgments reporting an aftertaste at a concentration of 244 ppm and character thereof; Bitter
# Procedure, shortened: (§6)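 Trained judges tasted aqueous solutions of the compounds, which had to be ≥95 weight percent pure and to have passed mutagenicity and single oral dose toxicity screening. The value is the percentage of panel judgments reporting an aftertaste. Where given, its character is recorded as sweet, bitter or bitter-sweet.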
# Homo sapiens [12] = species on record: Homo sapiens; assay: Intensity calculated on a weight basis relative to an 85500 ppm sucrose solution at a concentration of 240 ppm (mean value); procedure, shortened: as §1
# Homo sapiens [13] = species on record: Homo sapiens; assay: Sour character at a concentration of 240 ppm (mean value); procedure, shortened: as §5
# Homo sapiens [14] = species on record: Homo sapiens; assay: Salty character at a concentration of 240 ppm (mean value); procedure, shortened: as §5
# Homo sapiens [15] = species on record: Homo sapiens; assay: Bitter character at a concentration of 240 ppm (mean value); procedure, shortened: as §2
# Homo sapiens [16] = species on record: Homo sapiens; assay: Experimentally determined perceived intensity of compound at a concentration of 240 ppm (mean value); procedure, shortened: as §3
# Homo sapiens [17] = species on record: Homo sapiens; assay: Sweet / Bitter character at a concentration of 240 ppm (mean value); 0/100
# Homo sapiens [18] = species on record: Homo sapiens; assay: Percentage of judgments reporting an aftertaste at a concentration of 240 ppm and character thereof; procedure, shortened: as §6
# Homo sapiens [19] = species on record: Homo sapiens; assay: Sweet character at a concentration of 240 ppm (mean value); procedure, shortened: as §5
# Homo sapiens [20] = species on record: Homo sapiens; assay: Other taste character at a concentration of 240 ppm (mean value); procedure, shortened: as §5
# Homo sapiens [21] = species on record: Homo sapiens; assay: Intensity calculated on a molar basis relative to a 0.25 M sucrose solution at a concentration of 240 ppm (mean value); procedure, shortened: as §4
# Homo sapiens [22] = species on record: Homo sapiens; assay: Intensity calculated on a weight basis relative to an 85500 ppm sucrose solution at a concentration of 210 ppm (mean value); procedure, shortened: as §1
# Homo sapiens [23] = species on record: Homo sapiens; assay: Sour character at a concentration of 210 ppm (mean value)
# Homo sapiens [24] = species on record: Homo sapiens; assay: Bitter character at a concentration of 210 ppm (mean value); procedure, shortened: as §2
# Homo sapiens [25] = species on record: Homo sapiens; assay: Other taste character at a concentration of 210 ppm (mean value)
# Procedure, shortened: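 Trained human panel tasted aqueous solutions of each compound. Aftertaste is scored as the percentage of judgments reporting one, with its character coded sweet (s), bitter (b) or bitter-sweet (bs).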
# Homo sapiens [26] = species on record: Homo sapiens; assay: Experimentally determined perceived intensity of compound at a concentration of 210 ppm (mean value); procedure, shortened: as §3
# Homo sapiens [27] = species on record: Homo sapiens; assay: Sweet / Bitter character at a concentration of 210 ppm (mean value); 0/100
# Homo sapiens [28] = species on record: Homo sapiens; assay: Percentage of judgments reporting an aftertaste at a concentration of 210 ppm and character thereof; procedure, shortened: as §6
# Homo sapiens [29] = species on record: Homo sapiens; assay: Sweet character at a concentration of 210 ppm (mean value)
# Homo sapiens [30] = species on record: Homo sapiens; assay: Intensity calculated on a molar basis relative to a 0.25 M sucrose solution at a concentration of 210 ppm (mean value); procedure, shortened: as §4
# Homo sapiens [31] = species on record: Homo sapiens; assay: Salty character at a concentration of 210 ppm (mean value)
# Homo sapiens [32] = species on record: Homo sapiens; assay: Sour character at a concentration of 251 ppm (mean value); procedure, shortened: as §5
# Homo sapiens [33] = species on record: Homo sapiens; assay: Percentage of judgments reporting an aftertaste at a concentration of 251 ppm and character thereof
# Procedure, shortened: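 Trained human sensory panel; compounds tasted in aqueous solution. Before panel work, compounds had to be ≥95 weight percent pure (HPLC, proton titration, Karl Fischer) and free of mutagenicity (five Salmonella typhimurium strains, ± microsomal activation) and single oral dose mouse toxicity. Value is the percentage of judgments reporting an aftertaste, with its character recorded as sweet, bitter or bitter-sweet.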
# Homo sapiens [34] = species on record: Homo sapiens; assay: Intensity calculated on a weight basis relative to an 85500 ppm sucrose solution at a concentration of 251 ppm (mean value); procedure, shortened: as §1
# Homo sapiens [35] = species on record: Homo sapiens; assay: Bitter character at a concentration of 251 ppm (mean value); procedure, shortened: as §2
# Homo sapiens [36] = species on record: Homo sapiens; assay: Experimentally determined perceived intensity of compound at a concentration of 251 ppm (mean value); procedure, shortened: as §3
# Homo sapiens [37] = species on record: Homo sapiens; assay: Sweet / Bitter character at a concentration of 251 ppm (mean value); 51/49
# Homo sapiens [38] = species on record: Homo sapiens; assay: Sweet character at a concentration of 251 ppm (mean value); procedure, shortened: as §5
# Homo sapiens [39] = species on record: Homo sapiens; assay: Intensity calculated on a molar basis relative to a 0.25 M sucrose solution at a concentration of 251 ppm (mean value); procedure, shortened: as §4
# Homo sapiens [40] = species on record: Homo sapiens; assay: Salty character at a concentration of 251 ppm (mean value); procedure, shortened: as §5
# Homo sapiens [41] = species on record: Homo sapiens; assay: Other taste character at a concentration of 251 ppm (mean value); procedure, shortened: as §5
# Homo sapiens [42] = species on record: Homo sapiens; assay: Intensity calculated on a weight basis relative to an 85500 ppm sucrose solution at a concentration of 260 ppm (mean value); procedure, shortened: as §1
# Homo sapiens [43] = species on record: Homo sapiens; assay: Experimentally determined perceived intensity of compound at a concentration of 260 ppm (mean value); procedure, shortened: as §3
# Homo sapiens [44] = species on record: Homo sapiens; assay: Bitter character at a concentration of 260 ppm (mean value); procedure, shortened: as §2
# Homo sapiens [45] = species on record: Homo sapiens; assay: Sour character at a concentration of 260 ppm (mean value)
# Homo sapiens [46] = species on record: Homo sapiens; assay: Sweet / Bitter character at a concentration of 260 ppm (mean value); 94/6
# Homo sapiens [47] = species on record: Homo sapiens; assay: Sweet character at a concentration of 260 ppm (mean value)
# Homo sapiens [48] = species on record: Homo sapiens; assay: Intensity calculated on a molar basis relative to a 0.25 M sucrose solution at a concentration of 260 ppm (mean value); procedure, shortened: as §4
# Homo sapiens [49] = species on record: Homo sapiens; assay: Salty character at a concentration of 260 ppm (mean value)
# Homo sapiens [50] = species on record: Homo sapiens; assay: Other taste character at a concentration of 260 ppm (mean value); procedure, shortened: as §5
# Homo sapiens [51] = species on record: Homo sapiens; assay: Percentage of judgments reporting an aftertaste at a concentration of 260 ppm and character thereof; procedure, shortened: as §6
structure (smiles),measurement,setting,value
COc1ccc(CCC(=O)O)cc1O,IW,Homo sapiens [1],210
same,Taste character,Homo sapiens [2],69
same,Taste character,Homo sapiens [3],0
same,Taste character,Homo sapiens [4],28
same,IP,Homo sapiens [5],0.6
same,Taste character,Homo sapiens [6],0
same,Judgments,Homo sapiens [7],8
same,Taste character,Homo sapiens [8],0
same,IM,Homo sapiens [9],120
same,Taste character,Homo sapiens [10],3
same,Judgments,Homo sapiens [11],50
COc1ccc(CCCc2c(O)cc(OCC(=O)[O-])cc2O)cc1O.[Na+],IW,Homo sapiens [12],4
same,Taste character,Homo sapiens [13],0
same,Taste character,Homo sapiens [14],0
same,Taste character,Homo sapiens [15],100
same,IP,Homo sapiens [16],0.01
same,Taste character,Homo sapiens [17],0
same,Judgments,Homo sapiens [7],12
same,Judgments,Homo sapiens [18],0
same,Taste character,Homo sapiens [19],0
same,Taste character,Homo sapiens [20],0
same,IM,Homo sapiens [21],4
COc1ccc(CC/C(=N\O)c2c(O)cc(OCC(=O)[O-])cc2O)cc1O.[Na+],IW,Homo sapiens [22],110
same,Taste character,Homo sapiens [23],26
same,Taste character,Homo sapiens [24],74
same,Taste character,Homo sapiens [25],0
same,IP,Homo sapiens [26],0.2
same,Taste character,Homo sapiens [27],0
same,Judgments,Homo sapiens [7],12
same,Judgments,Homo sapiens [28],0
same,Taste character,Homo sapiens [29],0
same,IM,Homo sapiens [30],130
same,Taste character,Homo sapiens [31],0
CCCOc1ccc(CCC(=O)c2c(O)cc(OCC(=O)[O-])cc2O)cc1O.[Na+],Taste character,Homo sapiens [32],0
same,Judgments,Homo sapiens [33],100
same,IW,Homo sapiens [34],240
same,Taste character,Homo sapiens [35],38
same,IP,Homo sapiens [36],0.72
same,Judgments,Homo sapiens [7],12
same,Taste character,Homo sapiens [37],51
same,Taste character,Homo sapiens [38],39
same,IM,Homo sapiens [39],300
same,Taste character,Homo sapiens [40],0
same,Taste character,Homo sapiens [41],23
COc1ccc(CCC(=O)c2c(O)cc(OCC(=O)[O-])cc2O)cc1O.[Na+],IW,Homo sapiens [42],300
same,IP,Homo sapiens [43],0.9
same,Taste character,Homo sapiens [44],5
same,Taste character,Homo sapiens [45],0
same,Judgments,Homo sapiens [7],12
same,Taste character,Homo sapiens [46],94
same,Taste character,Homo sapiens [47],76
same,IM,Homo sapiens [48],330
same,Taste character,Homo sapiens [49],0
same,Taste character,Homo sapiens [50],19
same,Judgments,Homo sapiens [51],100
